# Reference: publication PMC9064604 (RSC Advances, 2019)
# Where two headings read alike, the source gives them in different places.
# Key:
# murine melanoma B16-F10 = assay: Cell viability assay; assay type: cell-based; details: read-out: IC50 B16-F10, dark
# [1] = system: human colon adenocarcinoma Caco-2; assay: Cell viability assay; assay type: cell-based; details: Caco-2, 72 h, read-out: IC50 Caco-2, dark
# [2] = system: triple negative human breast adenocarcinoma MDA-MB-231; assay: Cell viability assay; assay type: cell-based; details: MDA-MB-231, 72 h, read-out: IC50 MDA-MB-231, dark
# [3] = system: human colorectal adenocarcinoma HT-29; assay: Cell viability assay; assay type: cell-based; details: read-out: IC50 HT-29, dark
# [4] = system: human alveolar adenocarcinoma A549; assay: Cell viability assay; assay type: cell-based; details: A549, 72 h, read-out: IC50 A549, dark
# A549 cells = assay: Quantification of cellular uptake by LC-MS/MS; assay type: cell-based, human
# How it was run: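 A549 cells (1.2 × 10⁵/well) adhered overnight, then received 3 μM test compound. Medium was removed immediately or after 1, 3, 6, 12 or 24 h in the dark at 37 °C/5% CO₂. Cells were washed with PBS/1.5% DMSO, scraped into acetonitrile, sonicated and centrifuged. Extracts were quantified by LC-MS/MS against external standards (0.02–0.25 μM in A549 extract). Per-cell concentration assumed 1.7 pL cell volume; n = 4, mean ± SEM.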
"IC50 (murine melanoma B16-F10; Mus musculus, B16-F10, 72 h)",IC50 [1],IC50 [2],"IC50 ([3]; Homo sapiens, HT-29, 72 h)",IC50 [4],Structure (SMILES),"maximum cellular concentration per cell (A549 cells; 3 μM, A549, assuming average cell volume of 1.7 pL and homogeneous distribution)","time at which cellular uptake was optimal / plateaued (A549 cells; A549, 3 μM)","IC50 (murine melanoma B16-F10; dark, 72 h, WST-1, mean ± SEM)","IC50 ([3]; dark, 72 h, WST-1, mean ± SEM)"
> 100 µM,> 100 µM,37.5 ± 0.14 µM,> 100 µM,> 100 µM,"c1ccc(-c2ccccn2)nc1 [bipy, 2,2′-bipyridine]",–,–,–,–
> 100 µM,> 100 µM,> 100 µM,> 100 µM,> 100 µM,"Cc1cc(-c2ccccc2)c2ccc3c(-c4ccccc4)cc(C)nc3c2n1 [BC, bathocuproine]",2000 μM per cell,3 h,–,–
–,–,–,–,–,"N.N.[Cl][Pt][Cl] [Cisplatin, cisplatin]",–,–,7.7 ± 0.2 µM,> 100 µM
